Reference: ChEMBL document CHEMBL4270489, “Synthesis and in vitro and in vivo antitumour activity study of 11-hydroxyl esterified bergenin/cinnamic acid hybrids” (Eur J Med Chem, 2017)

Legend:
Type in all cases: functional, cell-based
PC-3 = assay: Antiproliferative activity against human PC3 cells incubated for 48 to 72 hrs by MTT assay
Summary of the method: (§1)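 MTT assay. Cells were grown in DMEM with 10% heat-inactivated FBS at 37°C under 5% CO₂. They were seeded at 5000/well in 5% FBS DMEM for 24 h, then given compound in DMSO at 0.1, 1, 10 and 100 µmol/L for 72 h (the table footnote says 48 h). MTT was added for 4 h, formazan was dissolved in DMSO and read at 570 nm. IC₅₀ was from ≥3 independent runs; >100 μM was given if 50% inhibition was not reached.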

MCF7 = assay: Antiproliferative activity against human MCF7 cells incubated for 48 to 72 hrs by MTT assay; summary of the method: as §1
HepG2 = assay: Antiproliferative activity against human HepG2 cells incubated for 48 to 72 hrs by MTT assay; summary of the method: as §1
SGC-7901 = assay: Antiproliferative activity against human SGC7901 cells incubated for 48 to 72 hrs by MTT assay; summary of the method: as §1
A549 = assay: Antiproliferative activity against human A549 cells incubated for 48 to 72 hrs by MTT assay; summary of the method: as §1

SMILES | IC50 (PC-3) [µM] | IC50 (MCF7) [µM] | IC50 (HepG2) [µM] | IC50 (SGC-7901) [µM] | IC50 (A549) [µM]
COc1c(O)cc2c(c1O)[C@@H]1O[C@H](COC(=O)/C=C/c3ccc(Cl)cc3)[C@@H](O)[C@H](O)[C@H]1OC2=O | 86.5 | > 100 | > 100 | > 100 | > 100
COc1ccc(/C=C/C(=O)OC[C@H]2O[C@H]3c4c(cc(O)c(OC)c4O)C(=O)O[C@@H]3[C@@H](O)[C@@H]2O)cc1OC | > 100 | > 100 | 86.1 | 58.9 | > 100
COc1c(O)cc2c(c1O)[C@@H]1O[C@H](COC(=O)/C=C/c3ccc(C)c(C)c3)[C@@H](O)[C@H](O)[C@H]1OC2=O | > 100 | 59.5 | > 100 | > 100 | > 100

These reach a lower IC50 (PC-3). Values come first.

IC50 (PC-3) [µM] | IC50 (MCF7) [µM] | IC50 (HepG2) [µM] | IC50 (SGC-7901) [µM] | IC50 (A549) [µM] | SMILES
46.2 | 72.1 | > 100 | > 100 | 28.4 | COc1c(O)cc2c(c1O)[C@@H]1O[C@H](COC(=O)/C=C/c3cc(F)cc(F)c3)[C@@H](O)[C@H](O)[C@H]1OC2=O
30.2 | 20.2 | > 100 | 11.4 | 10.3 | COc1c(O)cc2c(c1O)[C@@H]1O[C@H](COC(=O)/C=C/c3ccc(C)cc3)[C@@H](O)[C@H](O)[C@H]1OC2=O
26.3 | 6.25 | 16.8 | 27.8 | 12.3 | COc1cc(/C=C/C(=O)OC[C@H]2O[C@H]3c4c(cc(O)c(OC)c4O)C(=O)O[C@@H]3[C@@H](O)[C@@H]2O)cc(OC)c1
13.5 | > 100 | 18.5 | 9.67 | 56.9 | COc1c(O)cc2c(c1O)[C@@H]1O[C@H](COC(=O)/C=C/c3ccccc3)[C@@H](O)[C@H](O)[C@H]1OC2=O
12.1 | 11.7 | 6.62 | 7.53 | 5.46 | COc1cc(/C=C/C(=O)OC[C@H]2O[C@H]3c4c(cc(O)c(OC)c4O)C(=O)O[C@@H]3[C@@H](O)[C@@H]2O)cc(OC)c1OC
